Source: ChEMBL document CHEMBL4406821, “Novel dual inhibitors targeting CDK4 and VEGFR2 synergistically suppressed cancer progression and angiogenesis” (Eur J Med Chem, 2019)
Calls of active or inactive are those of the source. The calls are words filed in the database; no cut-off is given here.

Columns and labels:
[1] = system: PI3-kinase p110-alpha/p85-alpha (Homo sapiens), P27986+P42336 [E545K]; assay: Inhibition of recombinant human full length PI3K p110alpha/p85alpha E545K mutant at 1 uM using phosphatidylinositol 4,5-bisphosphate as substrate incubated for 40 mins in presence of [gamma-33P]-ATP by scintillation counting method relative to control; assay type: protein-complex assay
[2] = target: Serine/threonine-protein kinase PAK 3 (Homo sapiens) (UniProt O75914); assay: Inhibition of recombinant human full length PAK3 at 1 uM using RRRLSFAEPG as substrate incubated for 40 mins in presence of [gamma-33P]-ATP by scintillation counting method relative to control
Procedure, shortened: (§1)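 Tested at a single 1 uM in an outsourced commercial kinase-profiling panel, read as percent inhibition. Each value is the mean of two independent experiments.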

T47D [3] = assay: Induction of apoptosis in human T47D cells assessed as decrease in Rb phosphorylation incubated for 48 hrs by Western blot analysis; assay type: functional, cell-based
Procedure, shortened: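 Cancer cells were exposed to graded concentrations for 48 h, washed three times in PBS and lysed in RIPA buffer. Immunoblots were probed with anti-Rb, anti-phospho-Rb, anti-Ki67 and anti-Bcl-2, each at 1:1000. β-actin served as loading control.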

HeLa [4] = assay: Induction of cell cycle arrest in human HeLa cells assessed as decrease in accumulation in S phase at 40 to 80 nM incubated for 36 hrs by propidium iodide staining based flow cytometry; assay type: functional
Procedure, shortened: (§2)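 Cells were treated with graded concentrations for 36 h, then fixed overnight in 70% ice-cold ethanol at 4°C and resuspended in PBS. Staining used 50 µg/ml PI plus 5 µg/ml RNase at 37°C for 30 min. DNA content was analysed by FACS to give G0/G1, S and G2/M fractions.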

[5] = target: Serine/threonine-protein kinase Nek9 (Homo sapiens) (UniProt Q8TD19); assay: Inhibition of recombinant human NEK9 (1 to 324 residues) at 1 uM using myelin basic protein as substrate incubated for 40 mins in presence of [gamma-33P]-ATP by scintillation counting method relative to control
[6] = target: Serine/threonine-protein kinase B-raf (Homo sapiens) (UniProt P15056); assay: Inhibition of recombinant human B-Raf (416 to end residues) at 1 uM using myelin as substrate incubated for 40 mins in presence of [gamma-33P]-ATP by scintillation counting method relative to control
Procedure, shortened: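 Kinase panel profiling at 1 μM performed by Eurofins KinaseProfiler; percent inhibition reported as mean of two independent experiments.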

[7] = target: Serine/threonine-protein kinase NIM1 (Homo sapiens) (UniProt Q8IY84); assay: Inhibition of recombinant human full length NIM1 at 1 uM using KKKVSRSGLYRSPSMPENLNRPR as substrate incubated for 40 mins in presence of [gamma-33P]-ATP by scintillation counting method relative to control
T47D [8] = assay: Induction of cell cycle arrest in human T47D cells assessed as decrease in cell accumulation in S phase at 20 to 40 nM incubated for 36 hrs by propidium iodide staining based flow cytometry; assay type: functional; procedure, shortened: as §2
[9] = target: Serine/threonine-protein kinase PAK 1 (Homo sapiens) (UniProt Q13153); assay: Inhibition of recombinant human PAK1 (150 to end residues) at 1 uM using RRRLSFAEPG as substrate incubated for 40 mins in presence of [gamma-33P]-ATP by scintillation counting method relative to control
[10] = target: Wee1-like protein kinase (Homo sapiens) (UniProt P30291); assay: Inhibition of recombinant human WEE1 (214 to end residues) at 1 uM using LSNLYHQGKFLQTFCGSPLYRRR as substrate incubated for 40 mins in presence of [gamma-33P]-ATP by scintillation counting method relative to control
[11] = target: Dual specificity protein kinase TTK (Homo sapiens) (UniProt P33981); assay: Inhibition of recombinant human full length TTK at 1 uM using MBP as substrate incubated for 40 mins in presence of [gamma-33P]-ATP by scintillation counting method relative to control
[12] = target: Serine/threonine-protein kinase ATR (Homo sapiens) (UniProt Q13535); assay: Inhibition of recombinant human full length ATR at 1 uM using GST-cMyc-p53 as substrate incubated for 40 mins in presence of [gamma-33P]-ATP by scintillation counting method relative to control; procedure, shortened: as §1
[13] = target: Serine/threonine-protein kinase Nek7 (Homo sapiens) (UniProt Q8TDX7); assay: Inhibition of recombinant human NEK7 (2 to end residues) at 1 uM using FLAKSFGSPNRAYKK as substrate incubated for 40 mins in presence of [gamma-33P]-ATP by scintillation counting method relative to control
[14] = system: Proto-oncogene tyrosine-protein kinase receptor Ret (Homo sapiens), P07949 [V804L]; assay: Inhibition of recombinant human RET V804L mutant (658 to end residues) at 1 uM using KKKVSRSGLYRSPSMPENLNRPR as substrate incubated for 40 mins in presence of [gamma-33P]-ATP by scintillation counting method relative to control
HeLa [15] = assay: Induction of apoptosis in human HeLa cells assessed as increase in late apoptotic cells at 20 to 40 nM incubated for 48 hrs by annexin V FITC and propidium iodide staining based flow cytometry; assay type: functional, cell-based
Procedure, shortened: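 Cells were treated for 48 h, stained with FITC Annexin V and PI, and analyzed by flow cytometry to count early and late apoptotic cells.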

Mus musculus = assay: Antiangiogenic activity in Matrigel plug angiogenic BALB/c mouse assessed as reduction in blood vessel formation at 10 to 20 mg/kg, sc measured after 10 days by Matrigel plug assay; assay type: functional, organism-based
Procedure, shortened: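 Balb/c mice, 5 weeks old, were injected subcutaneously with 750 µL of a 2:1 mix of growth factor-reduced Matrigel and compound (10 or 20 mg/kg) or vehicle. Plugs were harvested after 10 days and the subcutaneous vessels photographed.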

[16] = Clearance in Sprague-Dawley rat at 10 mg/kg, iv by HPLC-MS analysis; assay type: ADME, organism-based; conditions: in vivo
Procedure, shortened: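 Rats fitted with jugular vein catheters for serial blood sampling. Compound dissolved in saline with 5% (v/v) DMSO and given as a single 10 mg/kg dose iv or po after an overnight fast, n = 5 per group. Plasma isolated at once and measured by HPLC with tandem MS detection. Parameters derived by noncompartmental fitting.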

[17] = Toxicity in BALB/c mouse assessed as toxic effects in spleen at 40 mg/kg, po administered for 48 hrs by hematoxylin and eosin staining method; conditions: in vivo
[18] = target: Death-associated protein kinase 3 (Homo sapiens) (UniProt O43293); assay: Inhibition of recombinant human ZIPK (1 to 290 residues) at 1 uM using KKLNRTLSFAEPG as substrate incubated for 40 mins in presence of [gamma-33P]-ATP by scintillation counting method relative to control
[19] = target: Serine/threonine-protein kinase MRCK beta (Homo sapiens) (UniProt Q9Y5S2); assay: Inhibition of recombinant human MRCKbeta (1 to 473 residues) at 1 uM using KKRNRTLTV as substrate incubated for 40 mins in presence of [gamma-33P]-ATP by scintillation counting method relative to control
[20] = target: LIM domain kinase 2 (Homo sapiens) (UniProt P53671); assay: Inhibition of recombinant human LIMK2 at 1 uM incubated for 40 mins in presence of [gamma-33P]-ATP by scintillation counting method relative to control

Chain of Serine/threonine-protein kinase MRCK beta (Homo sapiens) (Q9Y5S2 whole entry, the tested form may be a part): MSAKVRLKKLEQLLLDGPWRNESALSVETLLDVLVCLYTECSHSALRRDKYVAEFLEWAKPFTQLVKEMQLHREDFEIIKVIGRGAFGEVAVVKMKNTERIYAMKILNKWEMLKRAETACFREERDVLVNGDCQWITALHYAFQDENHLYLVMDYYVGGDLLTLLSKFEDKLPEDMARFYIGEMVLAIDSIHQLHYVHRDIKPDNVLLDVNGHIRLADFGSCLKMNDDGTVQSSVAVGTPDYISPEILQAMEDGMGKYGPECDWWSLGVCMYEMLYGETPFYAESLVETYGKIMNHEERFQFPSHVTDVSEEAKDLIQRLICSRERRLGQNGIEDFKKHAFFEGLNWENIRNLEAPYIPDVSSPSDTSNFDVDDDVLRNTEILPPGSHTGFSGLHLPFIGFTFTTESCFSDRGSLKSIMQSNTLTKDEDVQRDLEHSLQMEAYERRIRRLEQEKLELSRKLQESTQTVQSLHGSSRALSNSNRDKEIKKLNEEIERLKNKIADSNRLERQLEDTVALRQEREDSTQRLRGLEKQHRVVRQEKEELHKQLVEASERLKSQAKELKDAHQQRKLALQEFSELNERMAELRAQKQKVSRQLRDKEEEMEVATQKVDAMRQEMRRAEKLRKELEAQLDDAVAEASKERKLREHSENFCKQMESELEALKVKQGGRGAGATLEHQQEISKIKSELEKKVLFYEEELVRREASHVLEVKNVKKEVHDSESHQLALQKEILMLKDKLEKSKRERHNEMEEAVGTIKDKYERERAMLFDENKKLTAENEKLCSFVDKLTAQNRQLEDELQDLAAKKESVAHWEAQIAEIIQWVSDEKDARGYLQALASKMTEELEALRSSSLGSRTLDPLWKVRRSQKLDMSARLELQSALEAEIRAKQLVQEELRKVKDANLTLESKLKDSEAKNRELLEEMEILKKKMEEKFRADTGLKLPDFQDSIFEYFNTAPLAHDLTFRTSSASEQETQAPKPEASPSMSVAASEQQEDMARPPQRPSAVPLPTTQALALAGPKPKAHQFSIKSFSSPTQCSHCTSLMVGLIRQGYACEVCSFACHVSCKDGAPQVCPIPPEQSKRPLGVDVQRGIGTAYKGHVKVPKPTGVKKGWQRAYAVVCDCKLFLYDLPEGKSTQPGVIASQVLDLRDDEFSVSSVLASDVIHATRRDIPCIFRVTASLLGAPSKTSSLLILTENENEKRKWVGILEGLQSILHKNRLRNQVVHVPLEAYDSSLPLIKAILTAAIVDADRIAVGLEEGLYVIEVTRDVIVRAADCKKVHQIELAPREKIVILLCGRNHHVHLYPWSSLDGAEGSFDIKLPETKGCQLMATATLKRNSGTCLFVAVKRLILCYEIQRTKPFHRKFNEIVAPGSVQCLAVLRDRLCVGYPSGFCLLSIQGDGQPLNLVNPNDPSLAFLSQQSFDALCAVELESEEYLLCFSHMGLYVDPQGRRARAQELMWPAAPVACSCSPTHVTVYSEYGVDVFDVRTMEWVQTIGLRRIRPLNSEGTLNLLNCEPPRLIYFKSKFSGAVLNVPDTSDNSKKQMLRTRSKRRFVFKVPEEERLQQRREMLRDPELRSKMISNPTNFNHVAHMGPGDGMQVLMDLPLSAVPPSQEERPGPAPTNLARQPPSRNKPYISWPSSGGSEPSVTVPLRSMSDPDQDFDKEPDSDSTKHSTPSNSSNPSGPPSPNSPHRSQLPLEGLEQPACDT
Chain of Dual specificity protein kinase TTK (Homo sapiens) (P33981 whole entry): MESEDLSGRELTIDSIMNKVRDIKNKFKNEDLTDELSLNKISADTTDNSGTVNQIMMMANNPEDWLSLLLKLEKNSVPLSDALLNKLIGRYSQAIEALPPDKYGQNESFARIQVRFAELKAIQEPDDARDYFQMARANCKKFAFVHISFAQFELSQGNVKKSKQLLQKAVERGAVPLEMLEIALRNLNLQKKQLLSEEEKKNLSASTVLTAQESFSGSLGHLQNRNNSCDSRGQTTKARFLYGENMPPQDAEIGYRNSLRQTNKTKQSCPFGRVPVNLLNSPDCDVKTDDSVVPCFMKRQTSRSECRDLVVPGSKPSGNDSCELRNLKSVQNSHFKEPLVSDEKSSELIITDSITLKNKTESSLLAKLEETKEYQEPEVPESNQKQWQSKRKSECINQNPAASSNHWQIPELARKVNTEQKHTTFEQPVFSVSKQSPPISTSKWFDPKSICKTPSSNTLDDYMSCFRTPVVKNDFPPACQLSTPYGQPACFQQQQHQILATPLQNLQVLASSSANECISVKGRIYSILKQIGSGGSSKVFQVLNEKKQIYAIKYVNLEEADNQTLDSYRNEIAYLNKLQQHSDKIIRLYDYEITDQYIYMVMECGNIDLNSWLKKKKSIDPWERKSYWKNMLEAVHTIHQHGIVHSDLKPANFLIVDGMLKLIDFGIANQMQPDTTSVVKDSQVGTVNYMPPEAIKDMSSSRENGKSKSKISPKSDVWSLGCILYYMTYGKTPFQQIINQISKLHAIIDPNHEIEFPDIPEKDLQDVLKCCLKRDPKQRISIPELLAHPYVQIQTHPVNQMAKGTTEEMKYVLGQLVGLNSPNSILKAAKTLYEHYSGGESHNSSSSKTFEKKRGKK
Chain of Serine/threonine-protein kinase Nek7 (Homo sapiens) (Q8TDX7 whole entry, looked up): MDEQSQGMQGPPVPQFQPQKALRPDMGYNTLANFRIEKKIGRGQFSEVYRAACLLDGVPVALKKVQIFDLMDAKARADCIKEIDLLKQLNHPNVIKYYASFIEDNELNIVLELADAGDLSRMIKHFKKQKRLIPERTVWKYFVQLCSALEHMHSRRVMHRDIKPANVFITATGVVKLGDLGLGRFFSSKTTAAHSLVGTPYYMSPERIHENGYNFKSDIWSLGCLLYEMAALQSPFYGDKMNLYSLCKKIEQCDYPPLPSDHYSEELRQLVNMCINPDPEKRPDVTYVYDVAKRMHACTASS
Chain of Serine/threonine-protein kinase PAK 3 (Homo sapiens) (O75914 whole entry, looked up): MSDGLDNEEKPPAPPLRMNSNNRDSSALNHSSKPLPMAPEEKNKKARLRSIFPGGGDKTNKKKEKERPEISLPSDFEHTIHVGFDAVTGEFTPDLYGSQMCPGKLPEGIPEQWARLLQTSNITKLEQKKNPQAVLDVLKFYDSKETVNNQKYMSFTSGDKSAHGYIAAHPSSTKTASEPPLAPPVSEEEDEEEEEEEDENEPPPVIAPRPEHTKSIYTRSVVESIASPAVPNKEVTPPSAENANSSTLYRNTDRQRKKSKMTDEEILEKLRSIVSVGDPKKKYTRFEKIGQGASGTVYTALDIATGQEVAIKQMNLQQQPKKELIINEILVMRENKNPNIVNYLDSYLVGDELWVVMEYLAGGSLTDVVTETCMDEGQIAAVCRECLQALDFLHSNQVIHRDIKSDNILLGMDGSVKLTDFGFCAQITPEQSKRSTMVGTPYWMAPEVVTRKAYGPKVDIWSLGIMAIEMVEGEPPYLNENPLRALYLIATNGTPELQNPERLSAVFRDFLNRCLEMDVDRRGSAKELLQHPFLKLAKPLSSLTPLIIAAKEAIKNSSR
Chain of Serine/threonine-protein kinase NIM1 (Homo sapiens) (Q8IY84 whole entry): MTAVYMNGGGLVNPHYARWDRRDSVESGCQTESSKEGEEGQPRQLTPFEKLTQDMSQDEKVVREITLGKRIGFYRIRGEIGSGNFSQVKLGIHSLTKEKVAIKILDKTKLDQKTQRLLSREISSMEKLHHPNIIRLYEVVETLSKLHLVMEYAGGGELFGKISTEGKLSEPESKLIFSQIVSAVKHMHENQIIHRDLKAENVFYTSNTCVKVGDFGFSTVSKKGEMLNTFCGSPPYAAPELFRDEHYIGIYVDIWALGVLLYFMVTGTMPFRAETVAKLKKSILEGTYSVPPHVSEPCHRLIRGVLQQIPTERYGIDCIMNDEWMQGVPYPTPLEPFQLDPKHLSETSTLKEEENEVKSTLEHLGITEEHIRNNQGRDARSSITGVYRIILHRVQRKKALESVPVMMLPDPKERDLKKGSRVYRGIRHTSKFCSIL
Chain of Proto-oncogene tyrosine-protein kinase receptor Ret (Homo sapiens), P07949 [V804L] (P07949 whole entry V804L): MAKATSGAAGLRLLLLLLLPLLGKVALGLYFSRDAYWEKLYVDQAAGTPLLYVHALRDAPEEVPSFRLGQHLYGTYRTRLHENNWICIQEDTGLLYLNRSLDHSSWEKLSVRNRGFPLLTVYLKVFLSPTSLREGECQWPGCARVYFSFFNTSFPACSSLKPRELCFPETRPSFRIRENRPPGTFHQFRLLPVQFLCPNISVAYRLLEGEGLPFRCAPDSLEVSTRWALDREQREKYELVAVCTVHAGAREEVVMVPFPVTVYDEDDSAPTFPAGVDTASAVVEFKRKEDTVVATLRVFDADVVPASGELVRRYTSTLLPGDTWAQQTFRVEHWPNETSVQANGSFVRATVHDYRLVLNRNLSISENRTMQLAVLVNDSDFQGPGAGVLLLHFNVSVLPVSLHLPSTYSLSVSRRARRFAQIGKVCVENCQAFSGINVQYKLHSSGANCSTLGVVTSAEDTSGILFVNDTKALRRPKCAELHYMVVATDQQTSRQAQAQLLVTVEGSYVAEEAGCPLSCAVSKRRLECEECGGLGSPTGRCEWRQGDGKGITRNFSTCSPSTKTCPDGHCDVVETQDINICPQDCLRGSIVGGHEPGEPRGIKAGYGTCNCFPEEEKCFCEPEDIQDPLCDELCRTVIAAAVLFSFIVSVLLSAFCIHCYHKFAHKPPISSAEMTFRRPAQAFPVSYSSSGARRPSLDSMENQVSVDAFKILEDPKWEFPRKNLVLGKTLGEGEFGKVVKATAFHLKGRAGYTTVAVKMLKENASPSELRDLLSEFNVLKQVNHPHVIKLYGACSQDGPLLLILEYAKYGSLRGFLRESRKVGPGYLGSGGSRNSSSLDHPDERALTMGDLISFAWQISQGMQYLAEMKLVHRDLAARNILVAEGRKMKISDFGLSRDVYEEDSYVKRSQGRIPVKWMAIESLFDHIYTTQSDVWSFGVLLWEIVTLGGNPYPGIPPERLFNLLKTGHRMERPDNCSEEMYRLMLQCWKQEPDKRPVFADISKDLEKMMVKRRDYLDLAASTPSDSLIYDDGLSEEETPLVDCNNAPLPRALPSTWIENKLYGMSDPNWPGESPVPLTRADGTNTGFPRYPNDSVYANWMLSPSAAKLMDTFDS

Cc1ccc(NC(=O)C2(C(=O)Nc3ccc(Nc4ncc(F)c(-c5cc(F)c6nc(C)n(C(C)C)c6c5)n4)cc3)CC2)cc1
inhibition [1]: 2% | inhibition [2]: 0% | Activity (T47D [3]): Dose-dependent effect | Activity (HeLa [4]): Active | inhibition [5]: 71% | inhibition [6]: 32% | inhibition [7]: 66% | Activity (T47D [8]): Active | inhibition [9]: 52% | inhibition [10]: 5% | inhibition [11]: 65% | inhibition [12]: 0% | inhibition [13]: 3% | inhibition [14]: 42% | Activity (HeLa [15]): Active | inhibition (Mus musculus): Active | clearance [16]: 16.7 mL/min/kg | Activity [17]: Non-Toxic | inhibition [18]: 12% | inhibition [19]: 7% | inhibition [20]: 42%
